The values that follow come from ChEMBL document CHEMBL4613289, “Pharmacophore-Based Design of New Chemical Scaffolds as Translational Readthrough-Inducing Drugs (TRIDs)” (ACS Med Chem Lett, 2020).

What all share (assay type): cell-based
One series deals with HeLa. As to the kind of experiment: Induction of read through activity at CFTR gene premature termination codon UGA transfected in human HeLa cells assessed as increase in luciferase activity at 12 uM incubated for 24 hrs by steady-glo luciferase reporter gene assay. The essentials: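 HeLa cells were transiently transfected with pFLuc-opal (UGA stop) and treated for 24 h at 12 μM, with 12 μM PTC124 as reference. FLuc activity was then measured. pFLuc-WT transfected cells served as the positive control and untreated pFLuc-opal cells as the negative control.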
On the technique in general: Reporter assays use an easily measured gene product as a stand-in for the process of interest.

The species entered for the next series is Homo sapiens. As to the kind of experiment: Induction of mutation read through activity at human CFTR G542X mutant premature termination codon UGA transfected in FRT cells assessed as increase in CFTR protein expression at 12 uM incubated for 24 hrs by DAPI-staining based immunofluorescence microscopic analysis. A digest of the protocol: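 FRT cells stably carrying pTracer vectors with human G542X-CFTR or WT-CFTR cDNA were exposed to 12 μM compound for 24 h. CFTR was detected by immunofluorescence microscopy, with membrane stained red and nuclei stained with DAPI. Untreated G542X cells served as the negative control.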

The nature of series [1]: Cytotoxicity against rat FRT cells at 12 uM after 24 to 72 hrs by trypan blue staining based assay. A digest of the protocol:
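Wild-type CFTR FRT cells treated with 12 μM compound, with 12 μM PTC124 as the control. Percentages of live and dead cells and cell proliferation were scored at 24, 48 and 72 h after treatment.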

Calls of active or inactive are those of the source. The rule behind the calls is not given here.

As to `O=C(O)c1ccc2nc(-c3ccccc3Cl)[nH]c2c1`, the result in the series with HeLa and in the series listed under Homo sapiens was Active. The Activity entry in series [1] is “Non-Toxic”.
Take `O=C(O)c1cccc(-c2noc(-c3ccccc3F)n2)c1` [ATALUREN]: the outcome in the series on HeLa was Active. Moreover, the Activity result in series [1] is “Non-Toxic”.
Turning to `COC(=O)c1ccc2nc(-c3cc(Cl)cc(Cl)c3)oc2c1`, in the series on HeLa, the result was Active. Further, in series [1], the Activity result is “Non-Toxic”.
Take `COC(=O)c1csc(COc2cc(Cl)cc(Cl)c2)n1`: the outcome in the series with HeLa and in the series listed under Homo sapiens was Active. The Activity result in series [1] is listed as “Non-Toxic”.
For `O=S(=O)(Oc1ccc(F)cc1F)c1cccc(S(=O)(=O)Oc2ccc(F)cc2F)c1`, in the series with HeLa, the result was Active. In series [1], the Activity entry was “Non-Toxic”.
